Test results as given in ChEMBL document CHEMBL4043264, “Design, synthesis, X-ray studies, and biological evaluation of novel macrocyclic HIV-1 protease inhibitors involving the P1'-P2' ligands” (Bioorg Med Chem Lett, 2017).

What was measured:
[1] = tested on: Human immunodeficiency virus 1; assay: Antiviral activity against HIV-1 harboring protease I50V mutant; assay type: functional
[2] = tested on: Human immunodeficiency virus 1; assay: Antiviral activity against wild type HIV-1 NL4-3 infected in human MT4 cells assessed as reduction in p24 Gag protein production; assay type: functional, cell-based; settings: Human immunodeficiency virus 1, NL4-3, MT4
[3] = Inhibition of HIV-1 protease using fluorogenic substrate by fluorescence assay; parameters: species or system Human immunodeficiency virus 1
[4] = tested on: Human immunodeficiency virus 1; assay: Antiviral activity against darunavir-resistant HIV1 harboring protease L10I/[…]K20R/L24I/V32I/M36I/M46L/L63P/V82A/L89M mutant infected in human MT4 cells assessed as reduction in p24 Gag protein production; assay type: functional, cell-based; settings: Human immunodeficiency virus 1, MT4
Procedure, shortened: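 MT-4 cells (1×10^4) infected with 50 TCID₅₀ of wild-type HIV-1 NL4-3 or the DRV-resistant variant HIV-1 DRV^R P20 (protease L10I/I15V/K20R/L24I/V32I/M36I/M46L/L63P/V82A/L89M). Cells then cultured with various concentrations of each protease inhibitor. IC50 determined from p24 assay. Each assay run in triplicate. Values are means of three independent experiments, with fold-change relative to wild type.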

[5] = tested on: Human immunodeficiency virus 1; assay: Anti-viral activity against HIV-1 LAI infected in human MT2 cells assessed as reduction in p24 Gag protein production; assay type: functional, cell-based; settings: Human immunodeficiency virus 1, M:B_Lai
[6] = Ratio of IC50 for darunavir-resistant HIV1 harboring protease L10I/I15V/K20R/L24I/V32I/M36I/M46L/L63P/V82A/L89M mutant infected in human MT4 cells to IC50 for wild type HIV1 NL4-3 infected in human MT4 cells; assay type: functional
[7] = Inhibition of wild-type HIV-1 protease; parameters: species or system Human immunodeficiency virus 1

| SMILES | Ki [3] | IC50 [5] | also measured |
| --- | --- | --- | --- |
| CC(C)CN(C[C@@H](O)[C@H](Cc1ccccc1)NC(=O)O[C@H]1CO[C@H]2OCC[C@H]21)S(=O)(=O)c1ccc(N)cc1 |  |  | IC50 [1]: 1.6 nM |
| Nc1ccc2c(c1)COCCCCCCCN(C[C@@H](O)[C@H](Cc1ccccc1)NC(=O)O[C@H]1CO[C@H]3OCC[C@H]31)S2(=O)=O | 0.014 nM | 2 nM | IC50 [2]: 1.5 nM; IC50 [4]: 20 nM; Ratio IC50 [6]: 13 |
| COc1ccc2c(c1)OCCCCCOCCN(C[C@@H](O)[C@H](Cc1ccccc1)NC(=O)O[C@H]1CO[C@H]3OCC[C@H]31)S2(=O)=O | 4.21 nM |  |  |
| COc1ccc2c(c1)OCC/C=C/CN1C(=O)CC[C@@H]1CN(C[C@@H](O)[C@H](Cc1ccccc1)NC(=O)O[C@H]1CO[C@H]3OCC[C@H]31)S2(=O)=O | 0.47 nM | 176 nM |  |
| COc1ccc2c(c1)COC/C=C\CCCCCN(C[C@@H](O)[C@H](Cc1ccccc1)NC(=O)O[C@H]1CO[C@H]3OCC[C@H]31)S2(=O)=O | 0.64 nM |  |  |
| COc1ccc2c(c1)OCCCCCCN(S(C)(=O)=O)CCN(C[C@@H](O)[C@H](Cc1ccccc1)NC(=O)O[C@H]1CO[C@H]3OCC[C@H]31)S2(=O)=O | 13.3 nM |  |  |
| COc1ccc2c(c1)COCCCCCCCN(C[C@@H](O)[C@H](Cc1ccccc1)NC(=O)O[C@H]1CO[C@H]3OCC[C@H]31)S2(=O)=O | 0.062 nM | 5.3 nM | IC50 [2]: 3.6 nM; IC50 [4]: 240 nM; Ratio IC50 [6]: 67 |
| COc1ccc2c(c1)COC/C=C\CCCCN(C[C@@H](O)[C@H](Cc1ccccc1)NC(=O)O[C@H]1CO[C@H]3OCC[C@H]31)S2(=O)=O | 0.029 nM | 54 nM |  |
| COc1ccc2c(c1)OCCCCCN1C(=O)CC[C@H]1CN(C[C@@H](O)[C@H](Cc1ccccc1)NC(=O)O[C@H]1CO[C@H]3OCC[C@H]31)S2(=O)=O | 27 nM | > 1000 nM |  |
| COc1ccc2c(c1)COCCCCCCCCN(C[C@@H](O)[C@H](Cc1ccccc1)NC(=O)O[C@H]1CO[C@H]3OCC[C@H]31)S2(=O)=O | 0.062 nM | 31 nM |  |
| COc1ccc2c(c1)OCCCCCN1C(=O)CC[C@@H]1CN(C[C@@H](O)[C@H](Cc1ccccc1)NC(=O)O[C@H]1CO[C@H]3OCC[C@H]31)S2(=O)=O | 0.46 nM | 122 nM |  |
| COc1ccc2c(c1)COC/C=C/CCCCN(C[C@@H](O)[C@H](Cc1ccccc1)NC(=O)O[C@H]1CO[C@H]3OCC[C@H]31)S2(=O)=O | 0.015 nM | 46 nM |  |
| COc1ccc2c(c1)OCCCCCN(S(C)(=O)=O)CCN(C[C@@H](O)[C@H](Cc1ccccc1)NC(=O)O[C@H]1CO[C@H]3OCC[C@H]31)S2(=O)=O | 33.3 nM |  |  |
| COc1ccc2c(c1)OCCCCCCOCCN(C[C@@H](O)[C@H](Cc1ccccc1)NC(=O)O[C@H]1CO[C@H]3OCC[C@H]31)S2(=O)=O | 9.85 nM | > 1000 nM |  |
| COc1ccc2c(c1)OCC/C=C\CN1C(=O)CC[C@@H]1CN(C[C@@H](O)[C@H](Cc1ccccc1)NC(=O)O[C@H]1CO[C@H]3OCC[C@H]31)S2(=O)=O | 13.2 nM | 22 nM |  |
| COc1ccc2c(c1)COC/C=C/CCCCCN(C[C@@H](O)[C@H](Cc1ccccc1)NC(=O)O[C@H]1CO[C@H]3OCC[C@H]31)S2(=O)=O | 0.55 nM |  |  |
| COc1ccc(S(=O)(=O)N(CC(C)C)C[C@@H](O)[C@H](Cc2ccccc2)NC(=O)O[C@H]2CO[C@H]3OCC[C@H]32)cc1 |  |  | Ki [7]: 0.014 nM; IC50 [1]: 1.2 nM |
